Columns and labels:
HEK293 = assay: Antiproliferative activity against HEK293 cells assessed as reduction of cell growth after 72 hrs by MTT method; type: cell-based; conditions: Homo sapiens, HEK293, 72 h
Outline: (§1)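 Cells (3.4 × 10^4) seeded in 96-well plates, left to adhere 2 h at 37 °C in 5% CO2. Medium replaced with fresh medium, then 1:4 serial dilutions of compound added. Incubation 72 h. MTT (5 mg/mL stock) added for 3 h. Crystals dissolved in 50% DMF/20% SDS, pH 4.5, and OD read at 620 nm. % dead cells = 100 − (OD treated/OD control)×100. IC50 taken versus control.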

J774 = assay: Antiproliferative activity against mouse J774 cells assessed as reduction of cell growth after 72 hrs by MTT method; type: cell-based; conditions: J774, 72 h; outline: as §1
WEHI-164 = assay: Antiproliferative activity against mouse WEHI164 cells assessed as reduction of cell growth after 72 hrs by MTT method; type: functional, cell-based; conditions: WEHI-164, 72 h; outline: as §1

| SMILES | IC50 (HEK293) | IC50 (J774) | IC50 (WEHI-164) |
| --- | --- | --- | --- |
| C[C@@H]1O[C@@H](O[C@H]2[C@H](O[C@H]3CC[C@]4(C)[C@H]5CC=C6[C@@H]7CC(C)(C)CC[C@]7(C(=O)O[C@@H]7O[C@H](CO[C@@H]8O[C@H](CO)[C@@H](O[C@@H]9O[C@@H](C)[C@H](O)[C@@H](O[C@@H]%10O[C@H](CO)[C@@H](O)[C@H](O)[C@H]%10O)[C@H]9O)[C@H](O)[C@H]8O)[C@@H](O)[C@H](O)[C@H]7O)CC[C@@]6(C)[C@]5(C)CC[C@H]4C3(C)C)OC[C@H](O)[C@@H]2O)[C@H](O)[C@H](O[C@@H]2O[C@H](CO)[C@@H](O)[C@H](O)[C@H]2O)[C@H]1O | 170 nM | 180 nM |  |
| C[C@@H]1O[C@@H](O[C@H]2[C@H](O[C@H]3CC[C@]4(C)[C@H]5CC=C6[C@@H]7CC(C)(C)CC[C@]7(C(=O)O[C@@H]7O[C@H](CO[C@@H]8O[C@H](CO)[C@@H](O[C@@H]9O[C@@H](C)[C@H](O)[C@@H](O)[C@H]9O)[C@H](O)[C@H]8O)[C@@H](O)[C@H](O)[C@H]7O)CC[C@@]6(C)[C@]5(C)CC[C@H]4C3(C)C)OC[C@H](O)[C@@H]2O)[C@H](O)[C@H](O)[C@H]1O [HEDERASAPONIN B] |  | 60 nM | 600 nM |
| C[C@@H]1O[C@@H](O[C@H]2[C@H](O)[C@@H](O[C@@H]3O[C@H](CO)[C@@H](O)[C@H](O)[C@H]3O)[C@H](OC[C@H]3O[C@@H](OC(=O)[C@]45CCC(C)(C)C[C@H]4C4=CC[C@@H]6[C@@]7(C)CC[C@H](O[C@@H]8OC[C@H](O)[C@H](O)[C@H]8O[C@@H]8O[C@@H](C)[C@H](O)[C@@H](O[C@@H]9O[C@H](CO)[C@@H](O)[C@H](O)[C@H]9O)[C@H]8O)[C@@](C)(CO)[C@@H]7CC[C@@]6(C)[C@]4(C)CC5)[C@H](O)[C@@H](O)[C@@H]3O)O[C@@H]2C)[C@H](O)[C@H](O)[C@H]1O | 320 nM | 100 nM | 260 nM |
| C[C@@H]1O[C@@H](O[C@H]2[C@H](O)[C@@H](O)[C@H](OC[C@H]3O[C@@H](OC(=O)[C@]45CCC(C)(C)C[C@H]4C4=CC[C@@H]6[C@@]7(C)CC[C@H](O[C@@H]8OC[C@H](O)[C@H](O)[C@H]8O[C@@H]8O[C@H](C)[C@@H](O)[C@H](O)[C@H]8O)[C@@](C)(CO)[C@@H]7CC[C@@]6(C)[C@]4(C)CC5)[C@H](O)[C@@H](O)[C@@H]3O)O[C@@H]2CO)[C@H](O)[C@H](O)[C@H]1O |  | 460 nM | 1900 nM |
| C[C@@H]1O[C@@H](O[C@H]2[C@H](O)[C@@H](O)[C@H](OC[C@H]3O[C@@H](OC(=O)[C@]45CCC(C)(C)C[C@H]4C4=CC[C@@H]6[C@@]7(C)CC[C@H](O[C@@H]8OC[C@H](O)[C@H](O)[C@H]8O[C@@H]8O[C@H](C)[C@@H](O)[C@H](O)[C@H]8O)C(C)(C)[C@@H]7CC[C@@]6(C)[C@]4(C)CC5)[C@H](O)[C@@H](O)[C@@H]3O)O[C@@H]2CO)[C@H](O)[C@H](O)[C@H]1O | 200 nM | 100 nM |  |
| Sc1ncnc2nc[nH]c12 [MERCAPTOPURINE ANHYDROUS] |  | 3 nM | 17 nM |
| C[C@@H]1O[C@@H](O[C@H]2[C@H](O)[C@@H](O)[C@H](OC[C@H]3O[C@@H](OC(=O)[C@]45CCC(C)(C)C[C@H]4C4=CC[C@@H]6[C@@]7(C)CC[C@H](O[C@@H]8OC[C@H](O)[C@H](O)[C@H]8O[C@@H]8O[C@@H](C)[C@H](O)[C@@H](O[C@@H]9O[C@H](CO)[C@@H](O)[C@H](O)[C@H]9O)[C@H]8O)C(C)(C)[C@@H]7CC[C@@]6(C)[C@]4(C)CC5)[C@H](O)[C@@H](O)[C@@H]3O)O[C@@H]2CO)[C@H](O)[C@H](O)[C@H]1O | 520 nM |  | 1800 nM |
| C[C@@H]1O[C@@H](O[C@H]2[C@H](O[C@H]3CC[C@@]4(C)[C@@H](CC[C@]5(C)[C@@H]4CC=C4[C@@H]6CC(C)(C)CC[C@]6(C(=O)O)CC[C@]45C)[C@]3(C)CO)OC[C@H](O)[C@@H]2O)[C@H](O)[C@H](O[C@@H]2O[C@H](CO)[C@@H](O)[C@H](O)[C@H]2O)[C@H]1O |  | 70 nM |  |
| C[C@@H]1O[C@@H](O[C@H]2[C@H](O)[C@@H](O)[C@H](OC[C@H]3O[C@@H](OC(=O)[C@]45CCC(C)(C)C[C@H]4C4=CC[C@@H]6[C@@]7(C)CC[C@H](O[C@@H]8OC[C@H](O)[C@H](O)[C@H]8O[C@@H]8O[C@@H](C)[C@H](O)[C@@H](O[C@@H]9O[C@H](CO)[C@@H](O)[C@H](O)[C@H]9O)[C@H]8O)C(C)(C)[C@@H]7CC[C@@]6(C)[C@]4(C)C[C@H]5O)[C@H](O)[C@@H](O)[C@@H]3O)O[C@@H]2CO)[C@H](O)[C@H](O)[C@H]1O | 150 nM | 110 nM | 240 nM |
| C[C@@H]1O[C@@H](O[C@H]2[C@H](O[C@H]3CC[C@]4(C)[C@H]5CC=C6[C@@H]7CC(C)(C)CC[C@]7(C(=O)O)[C@H](O)C[C@@]6(C)[C@]5(C)CC[C@H]4C3(C)C)OC[C@H](O)[C@@H]2O)[C@H](O)[C@H](O[C@@H]2O[C@H](CO)[C@@H](O)[C@H](O)[C@H]2O)[C@H]1O |  | 190 nM |  |

From ChEMBL document CHEMBL1155685, “Antiproliferative triterpene saponins from Trevesia palmata” (J Nat Prod, 2000)
